From ChEMBL document CHEMBL1129958, “Synthesis and antiviral activity of certain 5'-modified analogs of 2,5,6-trichloro-1-(beta-D-ribofuranosyl)benzimidazole” (J Med Chem, 1997)

What was measured:
[1] = system: Human betaherpesvirus 5; experiment: In vitro reduction in yield of Towne strain of HCMV in HFF (human fibroblast) cells.; assay type: functional; conditions: Human betaherpesvirus 5, HFF
In short: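 HFF in 96-well plates infected with HCMV Towne at MOI 0.5-1 PFU/cell. After adsorption, compound given in duplicate, serially diluted 1:3 from 100 to 0.14 µM. After 7 days at 37 °C, one freeze-thaw cycle, then progeny titred by 1:3 serial dilution on fresh HFF monolayers with plaque counts. IC90 taken from regression of percent inhibition against log concentration.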

[2] = system: Human alphaherpesvirus 1; experiment: In vitro antiviral activity against HSV-1 virus in BSC-1 (monkey kidney) cells.; assay type: functional, organism-based; conditions: Human alphaherpesvirus 1, BSC-1
In short: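 BSC-1 cells, 10 000/well in MEM(E) with 10% calf serum, incubated overnight at 37 °C. Drug added in quadruplicate together with HSV-1 KOS at 100 PFU/well and incubated 3 days. Read-out by ELISA with HRP-conjugated rabbit anti-HSV-1 and TMB substrate, absorbance at 450 and 570 nm. Percent absorbance reduction against virus-only wells regressed on log concentration for IC50.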

[3] = system: L1210; experiment: concentration required to decrease the cell density in the treated cultures to one-half of the control was measured on L1210 murine Leukemia cells (in vitro); assay type: functional, cell-based; conditions: Mus musculus
In short: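 L1210 cells, 2000/well, given compound the day after plating and incubated 3 days; cell density read by MTS reduction. Concentration–response in two independent experiments. IC50 is the concentration that halves cell density relative to control, averaged over the two experiments.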

[4] = system: Human betaherpesvirus 5; experiment: In vitro antiviral activity against HCMV (Towne strain) in HFF (human fibroblast) cells.; assay type: functional, organism-based; conditions: Human betaherpesvirus 5, HFF
In short: (§1)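 HFF monolayers in 24-well dishes infected with about 100 PFU HCMV/cm2 of cell sheet. After adsorption, compound in growth medium added to duplicate wells at four to eight concentrations. Incubated 7 days at 37 °C, fixed and stained with crystal violet, microscopic plaques counted. Percent plaque reduction against no-drug wells regressed on log concentration to give IC50.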

[5] = system: L1210; experiment: Effect of initial screen concentration of 100 uM on the growth of L1210 Murine Leukemia cells; assay type: functional, Mus musculus
In short: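 L1210 mouse leukemia cells in RPMI 1640 with 10% heat-inactivated horse serum, 2000 cells/well. Compound added the next day and incubated 3 days. Growth read by MTS tetrazolium reduction optical density as percent of control. Screen at 100 µM, or the solubility limit; value is the mean of two or three experiments.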

[6] = system: KB; experiment: In vitro inhibition of KB (human carcinoma) cell growth.; assay type: functional, cell-based
In short: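 KB cells, 3000–5000/well, incubated overnight at 37 °C. Compound added in quadruplicate at six to eight concentrations for 48 h (about two population doublings). Cells fixed in 95% ethanol, stained with 0.1% crystal violet, dye eluted with acidified ethanol and read at 570 nm. IC50 from regression against log concentration.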

[7] = system: HFF; experiment: Visual cytotoxicity was scored on Human foreskin fibroblasts (HFF cells) at the time of plaque enumeration.; assay type: functional, cell-based
In short: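 Stationary HFF cells from the plaque assays, not affected by virus, inspected microscopically for cytotoxicity at the time of plaque counting.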

[8] = system: Human betaherpesvirus 5; experiment: Antiviral activity was determined against Towne strain of HCMV by Plaque and yield reduction test; assay type: functional
[9] = system: Human betaherpesvirus 5; experiment: Antiviral activity was determined against AD169 strain of HCMV by Plaque and yield reduction test; assay type: functional, organism-based; in short: as §1
[10] = system: Human betaherpesvirus 5; experiment: Antiviral activity was determined against Towne strain of HCMV by Plaque and yield reduction test (Averaged results from duplicate or triplicate experiments); assay type: functional

SMILES | IC90 [1] | IC50 [2] | IC50 [3] | IC50 [4] | Control [5] | IC50 [6] | IC50 [7] | IC90 [8] | IC50 [9] | IC90 [10]
OC[C@H]1O[C@@H](n2c(Cl)nc3cc(Cl)c(Cl)cc32)[C@H](O)[C@@H]1O | 1.3 µM | 102 µM | > 100 µM | 2.8 µM | 76% |  |  |  |  | 
O[C@@H]1[C@@H](CF)OC(n2c(Cl)nc3cc(Cl)c(Cl)cc32)[C@@H]1O (some centres not stated) | 0.22 µM | > 100 µM | > 100 µM | 0.5 µM | 81% | > 100 µM | 32 µM |  |  | 
[N-]=[N+]=NC[C@H]1OC(n2c(Cl)nc3cc(Cl)c(Cl)cc32)[C@H](O)[C@@H]1O (some centres not stated) |  | > 100 µM | 80 µM | 1.5 µM | 29% | 70 µM | 32 µM | 0.6 µM |  | 
CCOC[C@H]1OC(n2c(Cl)nc3cc(Cl)c(Cl)cc32)[C@H](O)[C@@H]1O (some centres not stated) |  | > 100 µM | 59 µM | 4.6 µM | 9% | 80 µM | 26 µM |  |  | 
CCCCOC[C@H]1OC(n2c(Cl)nc3cc(Cl)c(Cl)cc32)[C@H](O)[C@@H]1O (some centres not stated) |  | > 100 µM | > 100 µM | 14.2 µM | 64% | 60 µM | 32 µM |  |  | 
O[C@@H]1[C@@H](CBr)OC(n2c(Cl)nc3cc(Cl)c(Cl)cc32)[C@@H]1O (some centres not stated) | 0.5 µM | > 100 µM | 100 µM | 1.5 µM | 54% | 90 µM | 32 µM |  |  | 
CSC[C@H]1OC(n2c(Cl)nc3cc(Cl)c(Cl)cc32)[C@H](O)[C@@H]1O (some centres not stated) |  | > 100 µM | > 100 µM | 4.5 µM | 73% | > 100 µM | 32 µM |  |  | 
O[C@@H]1[C@@H](CI)OC(n2c(Cl)nc3cc(Cl)c(Cl)cc32)[C@@H]1O (some centres not stated) |  | > 100 µM |  | 3.2 µM |  |  | 32 µM |  | 2.9 µM | 
O[C@@H]1[C@@H](CCl)OC(n2c(Cl)nc3cc(Cl)c(Cl)cc32)[C@@H]1O (some centres not stated) |  | > 100 µM | > 100 µM | 1 µM | 73% | 90 µM | 32 µM |  |  | 0.52 µM
COC[C@H]1OC(n2c(Cl)nc3cc(Cl)c(Cl)cc32)[C@H](O)[C@@H]1O (some centres not stated) | 2 µM | > 100 µM | 60 µM | 3 µM | 4% | 90 µM | 32 µM |  |  | 
Nc1nc2c(ncn2COC(CO)CO)c(=O)[nH]1 [GANCICLOVIR] | 1.6 µM | 3.5 µM |  | 7.4 µM |  | > 100 µM | > 100 µM |  |  | 
